ChEMBL document CHEMBL1138761, “Exploring the binding mode of semicarbazide-sensitive amine oxidase/VAP-1: identification of novel substrates with insulin-like activity” (J Med Chem, 2004)
Several values for one entry are separate records, joined by “and”; a condition that tells them apart may be missing. Equal entries are not always repeated.

Assays:
[1] = Ratio of Vmax/Km for human, mouse or rat SSAO
Method in brief: (§1)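 Crude membranes from human, rat or mouse adipocytes, made by hypo-osmotic lysis in 20 mM HES buffer with antiproteases (around 50 µg protein/assay). Incubated 30 min at 37 °C over a range of amine concentrations. H2O2 read spectrophotometrically with peroxidase, homovanillic acid and aminoantipyrine at 498 nm. Km and Vmax taken from Eadie-Hofstee plots; Vmax/Km ratio also given. Means ± SEM of 3-4 experiments.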

[2] = Maximum velocity for semicarbazide-sensitive amine oxidase (SSAO) of human, mouse or rat crude membranes; assay type: cell membranes; conditions: Membrane; method in brief: as §1

Row | Compound | Ratio [1] | Vmax (nmol/min/mg protein) [2]
1 | NCc1ccc(S(N)(=O)=O)cc1 | 0.007 and 0.01 | –
2 | COc1cccc(CN)c1OC | – | 1.1 and 3.2
3 | NCc1cccc2ccccc12 | 0.28 and 0.66 and 0.5 | –
